Experimental data pooled from the literature.
Lines come from different studies, so protocols differ.
Cell line: MCF7
Effect on: cell growth or viability

SMILES | test | conditions | measurement | result
COc1ccc(NC(=O)NCc2cn(Cc3ccc(C)cc3)nn2)cc1 | CCK-8 | 50 µM, 72 h | viability | 101%
Cc1nc(NC(=O)N2CCC[C@H]2C(N)=O)sc1-c1ccnc(C(C)(C)C(F)(F)F)c1 | ATP luminescence | 5 days | EC50 | 917 nM
CCNc1nc2ccc(-c3c/c(=N\c4ccccc4NC(=O)CCN)c4ccccc4o3)cc2o1 | CCK-8 | 1 µM | inhibition | 3.78%
COc1ccc(NC(=O)NCc2cn(Cc3ccccc3C)nn2)cc1 | CCK-8 | 50 µM, 48 h | viability | 96.3%
O=C(Nc1ccc(-c2cn(Cc3ccc(Cl)cc3)nn2)cc1)Nc1ccccc1Br | CCK-8 | 50 µM, 48 h | viability | 99.3%
COc1ccc2/c(=N/c3ccccc3NC(=O)CN)cc(-c3ccc4c(c3)OCCO4)oc2c1 | CCK-8 | 1 µM | inhibition | 9.77%
CCCS(=O)(=O)Oc1cc(C=NNC(=O)c2nc3ccccc3s2)ccc1OC | MTT | 100 µM, 48 h | cell death | 26.3%
O=C(Nc1ccc(Cl)cc1)Nc1ccc(-c2cn(Cc3cccc(Cl)c3)nn2)cc1 | CCK-8 | 50 µM, 72 h | viability | 98.2%
COCCC(=O)Nc1ccccc1/N=c1\cc(-c2ccc3c(c2)OCO3)oc2ccccc12 | CCK-8 | 1 µM | inhibition | 9.24%
Cc1n[nH]c2ccc3nc(-c4ccc(C(=O)NCCN(C)C)cc4F)c4c(c3c12)CCCCC4 | – | 72 h | GI50 | 5720 nM
O=C(NCc1cn(Cc2ccc(Cl)cc2)nn1)Nc1ccc(Cl)cc1 | CCK-8 | 50 µM, 48 h | viability | 80.8%
COc1ccc(NC(=O)NCc2cn(Cc3ccc(Cl)cc3)nn2)cc1 | CCK-8 | 50 µM, 48 h | viability | 90.6%
O=C(Nc1cccc(-c2cn(Cc3ccc(Br)cc3)nn2)c1)Nc1ccccc1Br | CCK-8 | 50 µM, 72 h | viability | 76.8%
CCc1nc(C(N)=O)c(Nc2ccc(N3CCC(N4CCN(C)CC4)CC3)c(OC)c2)nc1NC1CCOCC1 | – | 72 h | GI50 | 406 nM
COc1ccc2/c(=N/c3ccccc3NC(=O)[C@H](C)N)cc(-c3ccc4c(c3)OCCO4)oc2c1 | CCK-8 | 1 µM | inhibition | 8.55%
COc1ccc(NC(=O)Nc2cccc(-c3cn(Cc4ccc(Br)cc4)nn3)c2)cc1 | CCK-8 | 50 µM, 72 h | viability | 98.4%
NCC(=O)Nc1ccccc1/N=c1\cc(-c2ccc3c(c2)OCO3)oc2c(N)cccc12 | CCK-8 | 1 µM | inhibition | 7.42%
CC(C)C[C@@H](NC(=O)[C@H](C)NC(=O)CNC(=O)[C@@H](NC=O)C(C)C)C(=O)N[C@@H](C)C(=O)N[C@@H](C(=O)N[C@H](C(=O)N[C@@H](C(=O)N[C@@H](Cc1c[nH]c2ccccc12)C(=O)N[C@H](CC(C)C)C(=O)N[C@@H](Cc1c[nH]c2ccccc12)C(=O)N[C@H](CC(C)C)C(=O)N[C@@H](Cc1c[nH]c2ccccc12)C(=O)N[C@@H](C(=O)N[C@@H](Cc1c[nH]c2ccccc12)C(=O)NCCO)C(C)C)[C@H](C)O)C(C)C)C(C)C | SRB | 48 h | GI50 | 397 nM
NCC(=O)Nc1ccccc1/N=c1\cc(-c2ccc3c(c2)OCO3)oc2c([N+](=O)[O-])cccc12 | CCK-8 | 1 µM | inhibition | 11.7%
COc1ccc(NC(=O)Nc2cccc(-c3cn(Cc4ccccc4C)nn3)c2)cc1 | CCK-8 | 50 µM, 72 h | viability | 72.3%
